Test results from ChEMBL document CHEMBL2169809, “Identification of high-affinity P2Y₁₂ antagonists based on a phenylpyrazole glutamic acid piperazine backbone” (J Med Chem, 2012).

Experiments:
[1] = test system: Platelet; test: Inhibition of ADP-stimulated platelet aggregation in human platelet rich plasma by 96-well format based turbidimetric method; assay type: functional
In short: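 Citrated (ACD-A) donor blood was spun at 150g for 15 min at room temperature to give PRP. PRP was adjusted with PPP to 3 × 10^8 platelets/mL. Compound, diluted in NaCl, was preincubated with hPRP for 5 min before ADP was added.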

[2] = biological target: P2Y purinoceptor 1 (Homo sapiens, UniProt P47900); test: Displacement of [33P]2-MeS-ADP from human recombinant P2Y1 receptor expressed in CHO cell membranes by scintillation counting method
[3] = test system: Platelet; test: Inhibition of collagen-stimulated platelet aggregation in human isolated platelets by light transmission aggregometry based Born method; assay type: functional, cell-based
In short: (§1)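 Platelets were pelleted from PRP (430g, 20 min, room temperature) and resuspended in modified Tyrode's buffer (145 mM NaCl, 5 mM KCl, 5.5 mM glucose, 15 mM Hepes, pH 7.4). CaCl2 (0.5 mM final) was added for 2 min at 37 °C, then fibrinogen (1 mg/mL final), then antagonist. Agonist was ADP, collagen or thrombin (0.1 U/mL final). Born aggregometry with stirring; % inhibition from AUC; IC50 from at least triplicate runs.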

[4] = test system: Platelet; test: Inhibition of ADP-stimulated platelet aggregation in human platelet rich plasma by light transmission aggregometry based Born method; assay type: functional, cell-based
[5] = test system: Platelet; test: Inhibition of thrombin-stimulated platelet aggregation in human isolated platelets by light transmission aggregometry based Born method; assay type: functional, cell-based; in short: as §1
[6] = biological target: P2Y purinoceptor 12 (Homo sapiens, UniProt Q9H244); test: Displacement of [33P]2-MeS-ADP from human recombinant P2Y12 receptor expressed in CHO cell membranes by scintillation counting method
[7] = test system: Platelet; test: Inhibition of ADP-stimulated platelet aggregation in human isolated platelets by light transmission aggregometry based Born method; assay type: functional, cell-based; in short: as §1
[8] = test system: Canis familiaris; test: Antiplatelet aggregatory activity in dog assessed as inhibition of ADP-induced platelet aggregation at 10 mg/kg after 24 hrs; assay type: functional; details: Canis lupus familiaris
In short: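 Ex vivo dog model: compound given orally at 10 mg/kg. Whole-blood platelet aggregation was measured by impedance 24 h after dosing, with ADP as agonist. Inhibition was calculated from mean area under the curve.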

Sequence of P2Y purinoceptor 12 (Q9H244 whole entry): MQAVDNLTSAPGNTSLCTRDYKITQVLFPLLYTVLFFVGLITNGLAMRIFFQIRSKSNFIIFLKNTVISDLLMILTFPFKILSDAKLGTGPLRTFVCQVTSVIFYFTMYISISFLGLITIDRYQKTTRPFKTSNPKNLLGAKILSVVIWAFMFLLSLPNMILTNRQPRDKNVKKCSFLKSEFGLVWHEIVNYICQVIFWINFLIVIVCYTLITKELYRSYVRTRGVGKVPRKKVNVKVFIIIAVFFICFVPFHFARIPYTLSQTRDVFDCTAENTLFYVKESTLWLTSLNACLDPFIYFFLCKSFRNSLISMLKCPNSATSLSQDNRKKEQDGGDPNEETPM
Sequence of P2Y purinoceptor 1 (P47900 whole entry): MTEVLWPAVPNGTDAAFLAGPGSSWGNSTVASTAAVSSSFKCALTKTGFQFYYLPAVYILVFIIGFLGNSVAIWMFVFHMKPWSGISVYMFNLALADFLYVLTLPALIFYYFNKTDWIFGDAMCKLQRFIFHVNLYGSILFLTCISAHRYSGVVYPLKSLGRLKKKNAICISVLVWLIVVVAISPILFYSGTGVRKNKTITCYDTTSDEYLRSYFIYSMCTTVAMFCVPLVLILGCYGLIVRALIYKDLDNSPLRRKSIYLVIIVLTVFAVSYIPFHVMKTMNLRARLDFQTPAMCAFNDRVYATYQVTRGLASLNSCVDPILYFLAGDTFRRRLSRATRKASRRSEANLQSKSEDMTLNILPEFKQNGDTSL

Row | Compound | IC50 [1] | Ki [2] | IC50 [3] | IC50 [4] | IC50 [5] | Ki [6] | IC50 [7] | inhibition in vivo at 10 mg/kg [8]
1 | CCOC(=O)N1CCN(C(=O)[C@H](CCC(=O)O)NC(=O)c2cc(OCC(=O)N3CCC[C@H]3C(=O)NC3CCC3)n(-c3ccccc3)n2)CC1 | 25 nM | > 20000 nM | > 2000 nM | 9 nM | > 2000 nM | 7.3 nM | 7 nM | 
2 | CCOC(=O)N1CCN(C(=O)[C@H](CCC(=O)O)NC(=O)c2cc(OC3(C(=O)OCC)CCC3)n(-c3ccccc3)n2)CC1 | 3300 nM | > 20000 nM | > 2000 nM | 2930 nM | > 2000 nM | 139 nM | 701 nM | 
3 | CCCOC(=O)N1CCN(C(=O)[C@H](CCC(=O)O)NC(=O)c2cc(OCC(=O)N3CCC[C@H]3C(=O)NC3CCC3)n(-c3ccccc3)n2)CC1 | 21 nM |  |  | 30 nM |  | 3.1 nM |  | 
4 | CCCCOC(=O)N1CCN(C(=O)CNC(=O)c2cc(OCC(=O)N3CCC[C@H]3C(=O)NC3CCC3)n(-c3ccccc3)n2)CC1 | 30 nM | > 20000 nM | > 2000 nM | 46 nM | > 2000 nM | 7.7 nM | 22 nM | 73%
5 | CCOC(=O)N1CCN(C(=O)[C@H](CCC(=O)O)NC(=O)c2cc(OCC(=O)C3CC3)n(-c3ccccc3)n2)CC1 | 2600 nM |  |  | 2510 nM |  | 249 nM |  | 
6 | CCOC(=O)N1CCN(C(=O)[C@H](CCC(=O)O)NC(=O)c2cc(OCC(=O)N3CCC[C@H]3C(=O)NC3CCCC3)n(-c3ccccc3)n2)CC1 | 13 nM |  |  | 38 nM |  | 20 nM |  | 
7 | CCOC(=O)N1CCN(C(=O)[C@H](CCO)NC(=O)c2cc(OCC(=O)N3CCC[C@H]3C(=O)NC3CCC3)n(-c3ccccc3)n2)CC1 | 210 nM |  |  | 120 nM |  | 23 nM |  | 
8 | CCOC(=O)N1CCN(C(=O)CNC(=O)c2cc(OCC(=O)N3CCC[C@H]3C(=O)NC3CCC3)n(-c3ccccc3)n2)CC1 | 90 nM |  | > 2000 nM | 100 nM | > 2000 nM | 107 nM | 99 nM | 
9 | CCOC(=O)N1CCN(C(=O)[C@H](CCC(=O)O)NC(=O)c2cc(OCC(=O)N3CCC[C@H]3C(=O)NCC3CCC3)n(-c3ccccc3)n2)CC1 | 100 nM |  |  | 72 nM |  | 19 nM |  | 
10 | CCOC(=O)COc1cc(C(=O)N[C@@H](CCC(=O)O)C(=O)N2CCN(C(=O)OCC)CC2)nn1-c1ccccc1 | 2250 nM |  |  | 2480 nM |  | 372 nM |  | 
11 | CCOC(=O)N1CCN(C(=O)[C@H](CCc2nnn[nH]2)NC(=O)c2cc(OCC(=O)N3CCC[C@H]3C(=O)NC3CCC3)n(-c3ccccc3)n2)CC1 | 40 nM |  |  | 69 nM |  | 5 nM |  | 
